Measured values taken from ChEMBL document CHEMBL1148383, “Semisynthetic macrolide antibacterials derived from tylosin. Synthesis and structure-activity relationships of novel desmycosin analogues” (J Med Chem, 2004).
Values after ≈ are worked out from the molar mass of the structure shown.

How the values were obtained:
Type in all cases: functional
Staphylococcus aureus [1] = test: Antibacterial activity against Staphylococcus aureus PSCB-0331
How it was run: (§1)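 MICs were determined by broth microdilution following NCCLS guidelines. The test panel includes erythromycin-susceptible strains and erythromycin-resistant strains with constitutive or inducible MLSB phenotypes or with efflux resistance.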

Streptococcus pneumoniae = test: Antibacterial activity against Streptococcus pneumoniae PSCB-0541; how it was run: as §1
Streptococcus pyogenes [2] = test: Antibacterial activity against Streptococcus pyogenes PSCB-0543; how it was run: as §1
Haemophilus influenzae = test: Antibacterial activity against Haemophilus influenzae ATCC 49247; how it was run: as §1
Staphylococcus aureus [3] = test: Antibacterial activity against Staphylococcus aureus PSCB-0330; how it was run: as §1
Staphylococcus aureus [4] = test: Antibacterial activity against Staphylococcus aureus PSCB-0538; how it was run: as §1
Escherichia coli = test: Antibacterial activity against Escherichia coli ATCC […]; how it was run: as §1
Enterococcus faecalis = test: Antibacterial activity against Enterococcus faecalis ATCC 29212; how it was run: as §1
Streptococcus pyogenes [5] = test: Antibacterial activity against Streptococcus pyogenes PSCB-0545; how it was run: as §1
Staphylococcus aureus [6] = test: Antibacterial activity against Staphylococcus aureus ATCC 13709; how it was run: as §1

| MIC (Staphylococcus aureus [1]) [µg/mL] | MIC (Streptococcus pneumoniae) [µg/mL] | MIC (Streptococcus pyogenes [2]) [µg/mL] | MIC (Haemophilus influenzae) [µg/mL] | MIC (Staphylococcus aureus [3]) [µg/mL] | MIC (Staphylococcus aureus [4]) [µg/mL] | MIC (Escherichia coli) [µg/mL] | MIC (Enterococcus faecalis) [µg/mL] | MIC (Streptococcus pyogenes [5]) [µg/mL] | MIC (Staphylococcus aureus [6]) [µg/mL] | Structure (SMILES) |
| --- | --- | --- | --- | --- | --- | --- | --- | --- | --- | --- |
| 32 (≈ 41.6 µM) | 4 (≈ 5.2 µM) | 64 (≈ 83.1 µM) | 128 (≈ 166 µM) | > 128 | 8 (≈ 10.4 µM) | > 128 | 8 (≈ 10.4 µM) | 16 (≈ 20.8 µM) | 8 (≈ 10.4 µM) | CC[C@H]1OC(=O)CC(=O)[C@H](C)[C@@H](O[C@@H]2O[C@@H](C)[C@@H](O)[C@@H](N(C)C)[C@H]2O)[C@H]2C[C@H](O)[C@@](C)(C2)C(=O)/C=C/C(C)=C/[C@@H]1CO[C@@H]1O[C@@H](C)[C@@H](O)[C@@H](OC)[C@@H]1OC |
| 2 (≈ 2.58 µM) | 2 (≈ 2.58 µM) | 1 (≈ 1.29 µM) | 64 (≈ 82.5 µM) | 128 (≈ 165 µM) | 2 (≈ 2.58 µM) | 128 (≈ 165 µM) | 32 (≈ 41.2 µM) | 1 (≈ 1.29 µM) | 1 (≈ 1.29 µM) | CC[C@H]1OC(=O)C[C@@H](O)[C@H](C)[C@@H](OC2OC(C)C(O)C(N(C)C)C2O)[C@@H](CC=O)C[C@@H](C)C(=O)CCC(C)C[C@@H]1COC1OC(C)C(O)C(OC)C1OC (some centres not stated) |
|  |  |  |  | > 128 |  | > 128 |  |  |  | CC[C@H]1OC(=O)C[C@@H](O)[C@H](C)[C@@H](OC2OC(C)C(O)C(=O)C2O)[C@@H](CC=O)C[C@@H](C)C(=O)/C=C/C(C)=C/[C@@H]1COC1OC(C)C(O)C(OC)C1OC (some centres not stated) |
| 2 (≈ 2.46 µM) | 2 (≈ 2.46 µM) | 2 (≈ 2.46 µM) | 32 (≈ 39.3 µM) | > 128 | 8 (≈ 9.83 µM) | > 128 | 8 (≈ 9.83 µM) | 2 (≈ 2.46 µM) | 1 (≈ 1.23 µM) | CC[C@H]1OC(=O)C[C@@H](OC(C)=O)[C@H](C)[C@@H](OC2OC(C)C(O)C(N(C)C)C2O)[C@@H](CC=O)C[C@@H](C)C(=O)/C=C/C(C)=C/[C@@H]1COC1OC(C)C(O)C(OC)C1OC (some centres not stated) |
| 0.5 (≈ 0.604 µM) | 2 (≈ 2.42 µM) | 0.5 (≈ 0.604 µM) | 16 (≈ 19.3 µM) | > 128 | 0.5 (≈ 0.604 µM) | > 128 | 0.5 (≈ 0.604 µM) | 0.5 (≈ 0.604 µM) | 0.5 (≈ 0.604 µM) | CC[C@H]1OC(=O)C[C@@H](O)[C@H](C)[C@@H](OC2OC(C)C(O)C(N(C)C)C2O)[C@@H](C/C=C/C(=O)OC)C[C@@H](C)C(=O)/C=C/C(C)=C/[C@@H]1COC1OC(C)C(O)C(OC)C1OC (some centres not stated) |
| 8 (≈ 10.3 µM) | 64 (≈ 82.7 µM) | 8 (≈ 10.3 µM) | > 128 | > 128 | 16 (≈ 20.7 µM) | > 128 | > 128 | 1 (≈ 1.29 µM) | 8 (≈ 10.3 µM) | CC[C@H]1O/C(O)=C/C(=O)[C@H](C)[C@@H](OC2OC(C)C(O)C(N(C)C)C2O)[C@@H](CC=O)C[C@@H](C)C(=O)CCC(C)C[C@@H]1COC1OC(C)C(O)C(OC)C1OC (some centres not stated) |
| 1 (≈ 1.3 µM) | 1 (≈ 1.3 µM) | 1 (≈ 1.3 µM) | 4 (≈ 5.18 µM) | > 128 | 1 (≈ 1.3 µM) | 128 (≈ 166 µM) | 1 (≈ 1.3 µM) | 0.5 (≈ 0.648 µM) | 1 (≈ 1.3 µM) | CC[C@H]1OC(=O)C[C@@H](O)[C@H](C)[C@@H](O[C@@H]2O[C@H](C)[C@@H](O)[C@@H](N(C)C)[C@H]2O)[C@@H](CC=O)C[C@@H](C)C(=O)/C=C/C(C)=C/[C@@H]1CO[C@@H]1O[C@H](C)[C@@H](O)[C@@H](OC)[C@H]1OC |
| 32 (≈ 41.6 µM) | 8 (≈ 10.4 µM) | 64 (≈ 83.1 µM) | 128 (≈ 166 µM) | > 128 | 4 (≈ 5.2 µM) | > 128 | 4 (≈ 5.2 µM) | 16 (≈ 20.8 µM) | 8 (≈ 10.4 µM) | CC[C@H]1OC(=O)CC(=O)[C@H](C)[C@@H](O[C@@H]2O[C@@H](C)[C@@H](O)[C@@H](N(C)C)[C@H]2O)[C@H]2C[C@@H](O)[C@](C)(C2)C(=O)/C=C/C(C)=C/[C@@H]1CO[C@@H]1O[C@@H](C)[C@@H](O)[C@@H](OC)[C@@H]1OC |
| 64 (≈ 83.1 µM) | 32 (≈ 41.6 µM) | 64 (≈ 83.1 µM) | 64 (≈ 83.1 µM) | > 128 | 32 (≈ 41.6 µM) | > 128 | 16 (≈ 20.8 µM) | 32 (≈ 41.6 µM) | 32 (≈ 41.6 µM) | CC[C@H]1OC(=O)CC2(O)C(C=O)[C@@H](C[C@@H](C)C(=O)/C=C/C(C)=C/[C@@H]1CO[C@@H]1O[C@@H](C)[C@@H](O)[C@@H](OC)[C@@H]1OC)[C@H](O[C@@H]1O[C@@H](C)[C@@H](O)[C@@H](N(C)C)[C@H]1O)[C@H]2C (some centres not stated) |
